What was measured:
Assay type in all cases: functional
Staphylococcus aureus [1] = assay: Antimicrobial activity against extended spectrum beta-lactamases-producing methicillin-resistant Staphylococcus aureus 10-11 after 18-24 hrs by two-fold serial dilution method
Procedure, shortened: (§1)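 Agar twofold serial dilution MIC against clinical isolates. MIC was taken as the lowest concentration giving complete inhibition of bacterial growth after incubation at 35 °C for 18-24 h.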

Staphylococcus aureus [2] = assay: Antimicrobial activity against extended spectrum beta-lactamases-producing methicillin-resistant Staphylococcus aureus 10-15 after 18-24 hrs by two-fold serial dilution method; procedure, shortened: as §1
Staphylococcus aureus [3] = assay: Antimicrobial activity against extended spectrum beta-lactamases-producing methicillin-sensitive Staphylococcus aureus 10-14 after 18-24 hrs by two-fold serial dilution method
Procedure, shortened: (§2)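 Agar-medium twofold serial dilution against Gram-positive and Gram-negative strains; MIC taken as the lowest compound concentration giving complete inhibition of bacterial growth after incubation at 35 °C for 18-24 h.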

[4] = test system: Staphylococcus epidermidis; assay: Antimicrobial activity against extended spectrum beta-lactamases-producing methicillin-resistant Staphylococcus epidermidis 10-10 after 18-24 hrs by two-fold serial dilution method; procedure, shortened: as §1
[5] = test system: Staphylococcus epidermidis; assay: Antimicrobial activity against extended spectrum beta-lactamases-producing methicillin-resistant Staphylococcus epidermidis 10-13 after 18-24 hrs by two-fold serial dilution method; procedure, shortened: as §1
[6] = test system: Staphylococcus epidermidis; assay: Antimicrobial activity against extended spectrum beta-lactamases-producing methicillin-sensitive Staphylococcus epidermidis 10-11 after 18-24 hrs by two-fold serial dilution method; procedure, shortened: as §2
[7] = test system: Staphylococcus epidermidis; assay: Antimicrobial activity against extended spectrum beta-lactamases-producing methicillin-sensitive Staphylococcus epidermidis 10-13 after 18-24 hrs by two-fold serial dilution method; procedure, shortened: as §2
[8] = test system: Staphylococcus epidermidis; assay: Antimicrobial activity against extended spectrum beta-lactamases-producing methicillin-sensitive Staphylococcus epidermidis 10-15 after 18-24 hrs by two-fold serial dilution method; procedure, shortened: as §2
Enterococcus faecalis [9] = assay: Antimicrobial activity against Enterococcus faecalis 10-5 after 18-24 hrs by two-fold serial dilution method; procedure, shortened: as §2
Enterococcus faecalis [10] = assay: Antimicrobial activity against Enterococcus faecalis 10-6 after 18-24 hrs by two-fold serial dilution method; procedure, shortened: as §2
Enterococcus faecalis [11] = assay: Antimicrobial activity against Enterococcus faecalis 10-7 after 18-24 hrs by two-fold serial dilution method; procedure, shortened: as §2
Enterococcus faecium [12] = assay: Antimicrobial activity against Enterococcus faecium 10-9 after 18-24 hrs by two-fold serial dilution method; procedure, shortened: as §2
Escherichia coli [13] = assay: Antimicrobial activity against Escherichia coli 10-1 after 18-24 hrs by two-fold serial dilution method; procedure, shortened: as §2
Escherichia coli [14] = assay: Antimicrobial activity against Escherichia coli 10-3 after 18-24 hrs by two-fold serial dilution method; procedure, shortened: as §2
Escherichia coli [15] = assay: Antimicrobial activity against extended spectrum beta-lactamases-producing Escherichia coli 10-3 after 18-24 hrs by two-fold serial dilution method; procedure, shortened: as §2
Klebsiella pneumoniae [16] = assay: Antimicrobial activity against extended spectrum beta-lactamases-producing Klebsiella pneumoniae 10-1 after 18-24 hrs by two-fold serial dilution method; procedure, shortened: as §2
Klebsiella pneumoniae [17] = assay: Antimicrobial activity against Klebsiella pneumoniae 10-2 after 18-24 hrs by two-fold serial dilution method; procedure, shortened: as §2
Klebsiella pneumoniae [18] = assay: Antimicrobial activity against extended spectrum beta-lactamases-producing Klebsiella pneumoniae 10-2 after 18-24 hrs by two-fold serial dilution method; procedure, shortened: as §2
Klebsiella pneumoniae [19] = assay: Antimicrobial activity against extended spectrum beta-lactamases-producing Klebsiella pneumoniae 10-3 after 18-24 hrs by two-fold serial dilution method; procedure, shortened: as §2
Klebsiella pneumoniae [20] = assay: Antimicrobial activity against Klebsiella pneumoniae 10-4 after 18-24 hrs by two-fold serial dilution method; procedure, shortened: as §2
Pseudomonas aeruginosa [21] = assay: Antimicrobial activity against extended spectrum beta-lactamases-producing Pseudomonas aeruginosa 10-9 after 18-24 hrs by two-fold serial dilution method; procedure, shortened: as §2
Pseudomonas aeruginosa [22] = assay: Antimicrobial activity against extended spectrum beta-lactamases-producing Pseudomonas aeruginosa 10-18 after 18-24 hrs by two-fold serial dilution method; procedure, shortened: as §2
Pseudomonas aeruginosa [23] = assay: Antimicrobial activity against extended spectrum beta-lactamases-producing Pseudomonas aeruginosa 10-20 after 18-24 hrs by two-fold serial dilution method; procedure, shortened: as §2
Staphylococcus aureus [24] = assay: Antimicrobial activity against methicillin-resistant Staphylococcus aureus clinical isolate after 18-24 hrs by two-fold serial dilution method; procedure, shortened: as §1
Staphylococcus aureus [25] = assay: Ratio of levofloxacin MIC to compound MIC for Staphylococcus aureus ATCC […] after 18-24 hrs by two-fold serial dilution method
Staphylococcus aureus [26] = assay: Ratio of levofloxacin MIC to compound MIC for extended spectrum beta-lactamases-producing methicillin-sensitive Staphylococcus aureus 10-14 after 18-24 hrs by two-fold serial dilution method
Procedure, shortened: (§3)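 MICs were determined by the standard twofold serial dilution method on agar media against the test strains, with levofloxacin run as a reference. MIC is the lowest concentration giving complete inhibition of bacterial growth after 18–24 h incubation at 35 °C. The ratio is levofloxacin MIC divided by test-compound MIC.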

[27] = test system: Staphylococcus epidermidis; assay: Ratio of levofloxacin MIC to compound MIC for extended spectrum beta-lactamases-producing methicillin-sensitive Staphylococcus epidermidis 10-13 after 18-24 hrs by two-fold serial dilution method; procedure, shortened: as §3
[28] = test system: Staphylococcus epidermidis; assay: Ratio of levofloxacin MIC to compound MIC for extended spectrum beta-lactamases-producing methicillin-sensitive Staphylococcus epidermidis 10-15 after 18-24 hrs by two-fold serial dilution method; procedure, shortened: as §3
Enterococcus faecalis [29] = assay: Ratio of levofloxacin MIC to compound MIC for Enterococcus faecalis 10-5 after 18-24 hrs by two-fold serial dilution method
Enterococcus faecalis [30] = assay: Ratio of levofloxacin MIC to compound MIC for Enterococcus faecalis 10-6 after 18-24 hrs by two-fold serial dilution method
Enterococcus faecalis [31] = assay: Ratio of levofloxacin MIC to compound MIC for Enterococcus faecalis 10-7 after 18-24 hrs by two-fold serial dilution method
Enterococcus faecium [32] = assay: Ratio of levofloxacin MIC to compound MIC for Enterococcus faecium 10-5 after 18-24 hrs by two-fold serial dilution method
Enterococcus faecium [33] = assay: Ratio of levofloxacin MIC to compound MIC for Enterococcus faecium 10-9 after 18-24 hrs by two-fold serial dilution method
Staphylococcus aureus [34] = assay: Ratio of gemifloxacin MIC to compound MIC for Staphylococcus aureus ATCC […] after 18-24 hrs by two-fold serial dilution method
Staphylococcus aureus [35] = assay: Ratio of gemifloxacin MIC to compound MIC for extended spectrum beta-lactamases-producing methicillin-sensitive Staphylococcus aureus 10-14 after 18-24 hrs by two-fold serial dilution method
[36] = test system: Staphylococcus epidermidis; assay: Ratio of gemifloxacin MIC to compound MIC for extended spectrum beta-lactamases-producing methicillin-sensitive Staphylococcus epidermidis 10-11 after 18-24 hrs by two-fold serial dilution method
[37] = test system: Staphylococcus epidermidis; assay: Ratio of gemifloxacin MIC to compound MIC for extended spectrum beta-lactamases-producing methicillin-sensitive Staphylococcus epidermidis 10-13 after 18-24 hrs by two-fold serial dilution method
Enterococcus faecalis [38] = assay: Ratio of gemifloxacin MIC to compound MIC for Enterococcus faecalis 10-7 after 18-24 hrs by two-fold serial dilution method
Enterococcus faecium [39] = assay: Ratio of gemifloxacin MIC to compound MIC for Enterococcus faecium 10-9 after 18-24 hrs by two-fold serial dilution method
Streptococcus pneumoniae [40] = assay: Ratio of gemifloxacin MIC to compound MIC for extended spectrum beta-lactamases-producing Streptococcus pneumoniae 10-1 after 18-24 hrs by two-fold serial dilution method
Streptococcus pneumoniae [41] = assay: Ratio of gemifloxacin MIC to compound MIC for extended spectrum beta-lactamases-producing Streptococcus pneumoniae 10-4 after 18-24 hrs by two-fold serial dilution method

COc1ccc(OC)c(CO/N=C2\CN(c3nc4c(cc3F)c(=O)c(C(=O)O)cn4C3CC3)CC2CN)c1.CS(=O)(=O)O (racemic)
MIC (Staphylococcus aureus [1]): 1 µg/mL
MIC (Staphylococcus aureus [2]): 0.125 µg/mL
MIC (Staphylococcus aureus [3]): 0.03 µg/mL
MIC [4]: 0.25 µg/mL
MIC [5]: 0.25 µg/mL
MIC [6]: 0.25 µg/mL
MIC [7]: 0.03 µg/mL
MIC [8]: 4 µg/mL
MIC (Enterococcus faecalis [9]): 0.25 µg/mL
MIC (Enterococcus faecalis [10]): 4 µg/mL
MIC (Enterococcus faecalis [11]): 0.25 µg/mL
MIC (Enterococcus faecium [12]): 4 µg/mL
MIC (Escherichia coli [13]): > 128 µg/mL
MIC (Escherichia coli [14]): > 128 µg/mL
MIC (Escherichia coli [15]): > 128 µg/mL
MIC (Klebsiella pneumoniae [16]): > 128 µg/mL
MIC (Klebsiella pneumoniae [17]): > 128 µg/mL
MIC (Klebsiella pneumoniae [18]): > 128 µg/mL
MIC (Klebsiella pneumoniae [19]): > 128 µg/mL
MIC (Klebsiella pneumoniae [20]): > 128 µg/mL
MIC (Pseudomonas aeruginosa [21]): > 128 µg/mL
MIC (Pseudomonas aeruginosa [22]): > 128 µg/mL
MIC (Pseudomonas aeruginosa [23]): > 128 µg/mL
MIC50 (Staphylococcus aureus [24]): 0.5 µg/mL
MIC90 (Staphylococcus aureus [24]): 1 µg/mL
Ratio (Staphylococcus aureus [25]): 8
Ratio (Staphylococcus aureus [26]): 8
Ratio [27]: 8
Ratio [28]: 8
Ratio (Enterococcus faecalis [29]): 8
Ratio (Enterococcus faecalis [30]): 8
Ratio (Enterococcus faecalis [31]): 8
Ratio (Enterococcus faecium [32]): 8
Ratio (Enterococcus faecium [33]): 8
Ratio (Staphylococcus aureus [34]): 2
Ratio (Staphylococcus aureus [35]): 2
Ratio [36]: 2
Ratio [37]: 2
Ratio (Enterococcus faecalis [38]): 2
Ratio (Enterococcus faecium [39]): 2
Ratio (Streptococcus pneumoniae [40]): 2
Ratio (Streptococcus pneumoniae [41]): 2
